Measurements reported in ChEMBL document CHEMBL1165969, “Synthesis and cytotoxicity of novel indirubin-5-carboxamides” (Bioorg Med Chem, 2010).
pIC50: −log10 of the molar value. Values after ≈ are worked out from the molar mass of the structure shown.

Tests used:
[1] = target: Muscle, skeletal receptor tyrosine-protein kinase (Homo sapiens) (UniProt O15146); experiment: Inhibition of MUSK assessed as residual activity at 1 uM after 80 mins by microplate scintillation counting
[2] = target: Platelet-derived growth factor receptor alpha (Homo sapiens) (UniProt P16234); experiment: Inhibition of PDGFRalpha assessed as residual activity at 10 uM after 80 mins by microplate scintillation counting
[3] = target: Platelet-derived growth factor receptor alpha (Homo sapiens) (UniProt P16234); experiment: Inhibition of PDGFRalpha assessed as residual activity at 1 uM after 80 mins by microplate scintillation counting
[4] = target: RAF proto-oncogene serine/threonine-protein kinase (Homo sapiens) (UniProt P04049); experiment: Inhibition of RAF1 assessed as residual activity at 10 uM after 80 mins by microplate scintillation counting
Procedure, shortened: (§1)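 Kinase profiling was outsourced to a contract laboratory as a panel of 30 protein kinases. Each compound was tested at two concentrations, and residual kinase activity was recorded.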

[5] = target: Proto-oncogene tyrosine-protein kinase receptor Ret (Homo sapiens) (UniProt P07949); experiment: Inhibition of RET assessed as residual activity at 1 uM after 80 mins by microplate scintillation counting; procedure, shortened: as §1
[6] = target: Ribosomal protein S6 kinase beta-1 (Homo sapiens) (UniProt P23443); experiment: Inhibition of p70S6K1 assessed as residual activity at 1 uM after 80 mins by microplate scintillation counting; procedure, shortened: as §1
[7] = target: Proto-oncogene tyrosine-protein kinase Src (Homo sapiens) (UniProt P12931); experiment: Inhibition of SRC assessed as residual activity at 10 uM after 80 mins by microplate scintillation counting; procedure, shortened: as §1
Proto-oncogene tyrosine-protein kinase Src (Homo sapiens), sequence (P12931 2-536 limits assumed): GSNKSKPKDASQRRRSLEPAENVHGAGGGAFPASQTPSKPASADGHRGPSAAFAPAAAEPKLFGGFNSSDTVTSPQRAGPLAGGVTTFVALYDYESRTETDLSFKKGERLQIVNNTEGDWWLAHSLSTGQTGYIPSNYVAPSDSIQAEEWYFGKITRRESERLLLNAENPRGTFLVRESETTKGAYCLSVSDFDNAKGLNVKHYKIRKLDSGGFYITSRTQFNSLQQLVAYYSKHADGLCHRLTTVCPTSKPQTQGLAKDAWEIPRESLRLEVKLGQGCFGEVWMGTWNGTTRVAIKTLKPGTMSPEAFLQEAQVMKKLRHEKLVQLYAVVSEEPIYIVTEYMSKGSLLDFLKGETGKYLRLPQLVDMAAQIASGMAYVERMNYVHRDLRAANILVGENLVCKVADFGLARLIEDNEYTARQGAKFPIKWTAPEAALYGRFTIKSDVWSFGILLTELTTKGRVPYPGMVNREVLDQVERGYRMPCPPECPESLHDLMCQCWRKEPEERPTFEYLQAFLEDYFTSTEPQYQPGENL

[8] = target: Proto-oncogene tyrosine-protein kinase Src (Homo sapiens) (UniProt P12931); experiment: Inhibition of SRC assessed as residual activity at 1 uM after 80 mins by microplate scintillation counting; procedure, shortened: as §1
[9] = target: Vascular endothelial growth factor receptor 2 (Homo sapiens) (UniProt P35968); experiment: Inhibition of VEGFR2 assessed as residual activity at 10 uM after 80 mins by microplate scintillation counting; procedure, shortened: as §1
Vascular endothelial growth factor receptor 2 (Homo sapiens), sequence (P35968 whole entry): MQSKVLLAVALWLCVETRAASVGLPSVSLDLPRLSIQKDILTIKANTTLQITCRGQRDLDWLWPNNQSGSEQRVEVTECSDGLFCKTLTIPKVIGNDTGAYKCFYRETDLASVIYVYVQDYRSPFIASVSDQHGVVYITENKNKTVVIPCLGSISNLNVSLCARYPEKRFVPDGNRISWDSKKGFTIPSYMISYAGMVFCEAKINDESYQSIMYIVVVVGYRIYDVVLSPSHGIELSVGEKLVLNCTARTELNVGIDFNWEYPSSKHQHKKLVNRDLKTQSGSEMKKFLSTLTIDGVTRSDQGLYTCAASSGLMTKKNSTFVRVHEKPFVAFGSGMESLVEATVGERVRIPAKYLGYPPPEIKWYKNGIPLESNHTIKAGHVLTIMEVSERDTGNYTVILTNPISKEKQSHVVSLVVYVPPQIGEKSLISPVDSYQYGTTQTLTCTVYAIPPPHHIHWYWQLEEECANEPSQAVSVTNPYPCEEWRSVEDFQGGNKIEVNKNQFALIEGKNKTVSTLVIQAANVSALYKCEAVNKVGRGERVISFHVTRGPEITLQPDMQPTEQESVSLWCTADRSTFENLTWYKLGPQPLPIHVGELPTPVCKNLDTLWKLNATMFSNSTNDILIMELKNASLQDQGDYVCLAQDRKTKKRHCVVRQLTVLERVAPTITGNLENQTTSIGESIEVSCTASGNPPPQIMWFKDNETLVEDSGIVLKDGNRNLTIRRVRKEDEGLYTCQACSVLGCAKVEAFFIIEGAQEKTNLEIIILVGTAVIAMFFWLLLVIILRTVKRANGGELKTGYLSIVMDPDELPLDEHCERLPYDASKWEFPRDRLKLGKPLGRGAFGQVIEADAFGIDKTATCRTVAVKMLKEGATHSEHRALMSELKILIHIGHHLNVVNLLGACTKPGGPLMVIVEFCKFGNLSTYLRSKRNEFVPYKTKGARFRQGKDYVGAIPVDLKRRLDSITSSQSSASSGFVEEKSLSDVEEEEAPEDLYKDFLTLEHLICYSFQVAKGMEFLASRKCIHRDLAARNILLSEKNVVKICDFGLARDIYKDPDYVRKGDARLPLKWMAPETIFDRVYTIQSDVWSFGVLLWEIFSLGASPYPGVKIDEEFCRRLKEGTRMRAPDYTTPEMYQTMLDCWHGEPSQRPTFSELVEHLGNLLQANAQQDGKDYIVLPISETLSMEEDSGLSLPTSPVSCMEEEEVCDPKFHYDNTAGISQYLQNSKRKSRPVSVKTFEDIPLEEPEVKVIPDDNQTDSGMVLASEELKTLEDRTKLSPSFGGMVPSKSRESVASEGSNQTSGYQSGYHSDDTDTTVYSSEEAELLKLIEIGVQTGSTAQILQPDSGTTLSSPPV

[10] = target: Vascular endothelial growth factor receptor 2 (Homo sapiens) (UniProt P35968); experiment: Inhibition of VEGFR2 assessed as residual activity at 1 uM after 80 mins by microplate scintillation counting; procedure, shortened: as §1
[11] = target: Vascular endothelial growth factor receptor 3 (Homo sapiens) (UniProt P35916); experiment: Inhibition of VEGFR3 assessed as residual activity at 1 uM after 80 mins by microplate scintillation counting; procedure, shortened: as §1
[12] = target: Aurora kinase A (Homo sapiens) (UniProt O14965); experiment: Inhibition of Aurora A assessed as residual activity at 1 uM after 80 mins by microplate scintillation counting
[13] = target: Cyclin-dependent kinase 1/cyclin B1 (Homo sapiens) (UniProt P06493+P14635); experiment: Inhibition of CDK1/Cyclin B1 assessed as residual activity at 1 uM after 80 mins by microplate scintillation counting; format: protein-complex assay
[14] = target: Cyclin-dependent kinase 2/cyclin A (Homo sapiens) (UniProt P24941+P20248+P78396); experiment: Inhibition of CDK2/Cyclin A assessed as residual activity at 10 uM after 80 mins by microplate scintillation counting; format: protein-complex assay
[15] = target: Cyclin-dependent kinase 2/cyclin E1 (Homo sapiens) (UniProt P24864+P24941); experiment: Inhibition of CDK2/Cyclin E assessed as residual activity at 1 uM after 80 mins by microplate scintillation counting; format: protein-complex assay
[16] = target: T1, Cyclin-dependent kinase 4/cyclin D1 (Homo sapiens) (UniProt P11802+P24385); experiment: Inhibition of CDK4/Cyclin D1 assessed as residual activity at 10 uM after 80 mins by microplate scintillation counting; format: protein-complex assay
[17] = target: T1, Cyclin-dependent kinase 4/cyclin D1 (Homo sapiens); experiment: Inhibition of CDK4/Cyclin D1 assessed as residual activity at 1 uM after 80 mins by microplate scintillation counting; format: protein-complex assay
[18] = target: Cyclin-dependent kinase 5/CDK5 activator 1 (Homo sapiens) (UniProt Q00535+Q15078); experiment: Inhibition of CDK5/p35 assessed as residual activity at 10 uM after 80 mins by microplate scintillation counting; format: protein-complex assay
[19] = target: Serine/threonine-protein kinase Chk1 (Homo sapiens) (UniProt O14757); experiment: Inhibition of CHK1 assessed as residual activity at 10 uM after 80 mins by microplate scintillation counting
[20] = target: Epidermal growth factor receptor (Homo sapiens) (UniProt P00533); experiment: Inhibition of EGFR assessed as residual activity at 10 uM after 80 mins by microplate scintillation counting
[21] = target: Receptor tyrosine-protein kinase erbB-2 (Homo sapiens) (UniProt P04626); experiment: Inhibition of ERBB2 assessed as residual activity at 10 uM after 80 mins by microplate scintillation counting
Receptor tyrosine-protein kinase erbB-2 (Homo sapiens), sequence (P04626 whole entry): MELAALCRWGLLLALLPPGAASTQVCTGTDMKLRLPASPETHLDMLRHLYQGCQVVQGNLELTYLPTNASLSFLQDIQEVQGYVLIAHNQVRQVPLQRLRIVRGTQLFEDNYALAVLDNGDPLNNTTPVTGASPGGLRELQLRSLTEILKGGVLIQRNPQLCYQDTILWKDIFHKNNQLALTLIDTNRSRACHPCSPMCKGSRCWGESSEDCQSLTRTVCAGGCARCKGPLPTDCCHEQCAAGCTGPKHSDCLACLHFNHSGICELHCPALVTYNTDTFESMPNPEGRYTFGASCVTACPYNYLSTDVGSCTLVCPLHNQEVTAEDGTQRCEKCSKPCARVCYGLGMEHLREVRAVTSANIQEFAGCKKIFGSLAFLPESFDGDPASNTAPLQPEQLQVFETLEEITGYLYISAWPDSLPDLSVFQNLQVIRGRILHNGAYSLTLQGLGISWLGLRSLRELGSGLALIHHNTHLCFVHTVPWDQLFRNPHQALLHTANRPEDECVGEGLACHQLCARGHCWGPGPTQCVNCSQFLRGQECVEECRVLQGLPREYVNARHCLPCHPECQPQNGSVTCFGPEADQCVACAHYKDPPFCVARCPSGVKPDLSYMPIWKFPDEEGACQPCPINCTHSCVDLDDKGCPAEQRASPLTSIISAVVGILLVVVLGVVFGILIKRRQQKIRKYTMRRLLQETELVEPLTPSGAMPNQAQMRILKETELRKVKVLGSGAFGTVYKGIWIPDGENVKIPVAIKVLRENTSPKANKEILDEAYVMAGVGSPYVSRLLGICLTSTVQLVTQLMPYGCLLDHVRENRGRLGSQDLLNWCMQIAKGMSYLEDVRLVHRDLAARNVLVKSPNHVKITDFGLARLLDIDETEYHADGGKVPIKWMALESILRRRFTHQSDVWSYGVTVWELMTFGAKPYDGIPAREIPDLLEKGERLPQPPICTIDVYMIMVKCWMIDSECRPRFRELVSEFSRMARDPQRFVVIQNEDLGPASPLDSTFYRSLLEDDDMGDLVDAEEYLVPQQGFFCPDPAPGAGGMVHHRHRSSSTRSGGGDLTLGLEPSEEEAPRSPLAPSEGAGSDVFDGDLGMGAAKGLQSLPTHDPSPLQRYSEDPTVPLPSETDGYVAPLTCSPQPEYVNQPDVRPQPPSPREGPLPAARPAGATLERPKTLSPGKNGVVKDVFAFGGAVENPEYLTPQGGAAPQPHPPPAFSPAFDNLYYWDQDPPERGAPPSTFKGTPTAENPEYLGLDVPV

[22] = target: Receptor tyrosine-protein kinase erbB-2 (Homo sapiens) (UniProt P04626); experiment: Inhibition of ERBB2 assessed as residual activity at 1 uM after 80 mins by microplate scintillation counting
[23] = target: Focal adhesion kinase 1 (Homo sapiens) (UniProt Q05397); experiment: Inhibition of FAK assessed as residual activity at 10 uM after 80 mins by microplate scintillation counting
[24] = target: Focal adhesion kinase 1 (Homo sapiens) (UniProt Q05397); experiment: Inhibition of FAK assessed as residual activity at 1 uM after 80 mins by microplate scintillation counting
[25] = target: Fibroblast growth factor receptor 1 (Homo sapiens) (UniProt P11362); experiment: Inhibition of FGFR1 assessed as residual activity at 10 uM after 80 mins by microplate scintillation counting
Fibroblast growth factor receptor 1 (Homo sapiens), sequence (P11362 22-822 limits assumed): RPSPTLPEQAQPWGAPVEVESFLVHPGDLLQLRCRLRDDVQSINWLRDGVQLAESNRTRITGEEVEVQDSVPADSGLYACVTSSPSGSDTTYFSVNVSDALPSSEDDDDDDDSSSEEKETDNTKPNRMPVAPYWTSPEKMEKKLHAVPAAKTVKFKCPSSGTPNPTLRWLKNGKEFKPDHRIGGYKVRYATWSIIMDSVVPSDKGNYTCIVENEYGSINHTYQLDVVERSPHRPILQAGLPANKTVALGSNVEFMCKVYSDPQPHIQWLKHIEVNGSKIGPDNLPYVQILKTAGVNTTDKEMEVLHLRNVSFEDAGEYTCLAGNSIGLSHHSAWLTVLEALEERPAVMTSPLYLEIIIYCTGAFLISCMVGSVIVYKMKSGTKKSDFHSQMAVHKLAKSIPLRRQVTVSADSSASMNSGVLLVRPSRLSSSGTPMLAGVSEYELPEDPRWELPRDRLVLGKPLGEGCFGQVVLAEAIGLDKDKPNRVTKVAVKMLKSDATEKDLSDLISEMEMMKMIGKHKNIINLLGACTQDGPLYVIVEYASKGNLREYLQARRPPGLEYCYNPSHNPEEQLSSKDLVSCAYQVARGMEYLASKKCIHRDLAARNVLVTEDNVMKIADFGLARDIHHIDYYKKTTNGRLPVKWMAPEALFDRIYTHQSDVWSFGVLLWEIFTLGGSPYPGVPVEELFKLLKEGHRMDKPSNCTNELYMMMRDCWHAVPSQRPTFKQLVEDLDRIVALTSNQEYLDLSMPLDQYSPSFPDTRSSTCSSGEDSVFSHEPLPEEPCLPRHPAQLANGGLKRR

[26] = target: Fibroblast growth factor receptor 1 (Homo sapiens) (UniProt P11362); experiment: Inhibition of FGFR1 assessed as residual activity at 1 uM after 80 mins by microplate scintillation counting
[27] = target: Tyrosine-protein kinase Fgr (Homo sapiens) (UniProt P09769); experiment: Inhibition of FGR assessed as residual activity at 10 uM after 80 mins by microplate scintillation counting
[28] = target: Receptor-type tyrosine-protein kinase FLT3 (Homo sapiens) (UniProt P36888); experiment: Inhibition of FLT3 assessed as residual activity at 10 uM after 80 mins by microplate scintillation counting
Receptor-type tyrosine-protein kinase FLT3 (Homo sapiens), sequence (P36888 whole entry): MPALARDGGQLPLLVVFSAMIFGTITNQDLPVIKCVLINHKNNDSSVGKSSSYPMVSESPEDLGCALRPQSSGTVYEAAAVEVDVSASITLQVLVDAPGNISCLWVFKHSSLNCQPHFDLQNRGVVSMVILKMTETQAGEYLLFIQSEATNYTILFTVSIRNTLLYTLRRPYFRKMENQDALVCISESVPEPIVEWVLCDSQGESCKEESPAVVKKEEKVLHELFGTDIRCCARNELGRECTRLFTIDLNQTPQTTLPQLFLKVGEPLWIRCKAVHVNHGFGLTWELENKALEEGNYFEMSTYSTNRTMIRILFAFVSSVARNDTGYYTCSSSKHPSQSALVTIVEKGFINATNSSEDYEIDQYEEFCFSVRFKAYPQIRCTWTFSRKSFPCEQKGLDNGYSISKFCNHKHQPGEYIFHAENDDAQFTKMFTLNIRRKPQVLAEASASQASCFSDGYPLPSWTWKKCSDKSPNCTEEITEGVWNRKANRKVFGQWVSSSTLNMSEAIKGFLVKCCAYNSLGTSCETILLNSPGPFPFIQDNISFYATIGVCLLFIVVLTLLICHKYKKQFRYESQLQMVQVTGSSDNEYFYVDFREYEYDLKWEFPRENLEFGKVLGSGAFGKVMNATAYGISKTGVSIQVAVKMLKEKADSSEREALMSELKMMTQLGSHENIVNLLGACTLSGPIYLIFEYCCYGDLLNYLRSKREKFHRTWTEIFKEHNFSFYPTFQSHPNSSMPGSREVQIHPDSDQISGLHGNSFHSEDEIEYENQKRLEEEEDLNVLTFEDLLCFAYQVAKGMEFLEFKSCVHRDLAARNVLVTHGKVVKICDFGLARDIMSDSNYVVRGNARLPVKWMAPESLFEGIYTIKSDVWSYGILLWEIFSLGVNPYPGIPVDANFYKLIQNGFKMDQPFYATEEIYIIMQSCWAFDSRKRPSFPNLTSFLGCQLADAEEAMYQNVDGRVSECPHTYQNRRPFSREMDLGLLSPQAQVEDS

[29] = target: Receptor-type tyrosine-protein kinase FLT3 (Homo sapiens) (UniProt P36888); experiment: Inhibition of FLT3 assessed as residual activity at 1 uM after 80 mins by microplate scintillation counting
[30] = target: T2, Glycogen synthase kinase-3 beta (Homo sapiens, UniProt P49841); experiment: Inhibition of GSK3-beta assessed as residual activity at 10 uM after 80 mins by microplate scintillation counting
[31] = target: T2, Glycogen synthase kinase-3 beta; experiment: Inhibition of GSK3-beta assessed as residual activity at 1 uM after 80 mins by microplate scintillation counting
[32] = target: Insulin-like growth factor 1 receptor (Homo sapiens) (UniProt P08069); experiment: Inhibition of IGF1R assessed as residual activity at 1 uM after 80 mins by microplate scintillation counting
[33] = target: Mast/stem cell growth factor receptor Kit (Homo sapiens) (UniProt P10721); experiment: Inhibition of KIT assessed as residual activity at 10 uM after 80 mins by microplate scintillation counting
[34] = target: Muscle, skeletal receptor tyrosine-protein kinase (Homo sapiens) (UniProt O15146); experiment: Inhibition of MUSK assessed as residual activity at 10 uM after 80 mins by microplate scintillation counting
[35] = Solubility in water by spectrophotometry; format: physicochemical
[36] = target: T2, Glycogen synthase kinase-3 beta; experiment: Inhibition of GSK3-beta assessed as inhibition of [33Pi] incorporation after 80 mins by microplate scintillation counting
[37] = target: Tyrosine-protein kinase ABL1 (Homo sapiens) (UniProt P00519); experiment: Inhibition of ABL1 assessed as residual activity at 10 uM after 80 mins by microplate scintillation counting
[38] = target: Tyrosine-protein kinase ABL1 (Homo sapiens) (UniProt P00519); experiment: Inhibition of ABL1 assessed as residual activity at 1 uM after 80 mins by microplate scintillation counting

`CN1CCN(c2ccc(NC(=O)c3ccc4c(c3)/C(=C3/Nc5ccccc5C3=O)C(=O)N4)cc2)CC1` gave an Activity [1] of 81%, an Activity [2] of 31% and an Activity [3] of 94%. For the same molecule, the Activity [4] was 53%, the Activity [5] was 78% and the Activity [6] was 94%. The Activity [7] was 271%, the Activity [8] was 132% and the Activity [9] was 65%. For the same molecule, the Activity [10] was 100%, the Activity [11] was 99% and the Activity [12] was 86%. For the same molecule, the Activity [13] was 79%, the Activity [14] was 20% and the Activity [15] was 63%. The Activity [16] was 18%, the Activity [17] was 64% and the Activity [18] was 16%. For the same molecule, the Activity [19] was 45%, the Activity [20] was 43% and the Activity [21] was 40%. It also gave an Activity [22] of 99%, an Activity [23] of 92% and an Activity [24] of 103%. It also gave an Activity [25] of 83%, an Activity [26] of 88% and an Activity [27] of less than 50%. It also gave an Activity [28] of 11%, an Activity [29] of 67% and an Activity [30] of 6%. It also gave an Activity [31] of 27%, an Activity [32] of 102% and an Activity [33] of 129%. For the same molecule, the Activity [34] was 31%, the solubility [35] was 520 µg/mL (≈ 1080 µM) and the pIC50 [36] was 7.00. It also gave an Activity [37] of 26% and an Activity [38] of 88%.
